Sampled rows, rich in hits. Any-hit rate of the full collection: about 3%.
H9c2 protect: cardioprotection against H2O2-induced cell death, primary screen, uHTS, H9c2 cells, ATPLite luminescence. H9c2 cardiomyocytes, H2O2 injury protection, 2 h. protection from H2O2 cell death, % at 20 µM. 360,000 tested, 0.63% active;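 active = compounds giving at least 50% protection of heart cells from peroxide-induced death in the single-dose screen, raw or plate-pattern-corrected value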;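 note: 0% = DMSO wells with peroxide and 100% = DMSO wells without peroxide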
HNF4A DNA FP: change in binding of human HNF4A to DNA, primary screen, biochemical, fluorescence polarization, FITC-DNA | activity change, % at 10 µM | 360,000 tested, 0.3% active | 1 h | Hepatocyte nuclear factor 4-alpha (Homo sapiens), P41235 | AID 1224865, 2016; in the data active = activity change above about 30%, passing the limit was not always enough
DSG3 Ab inh: inhibitors of pemphigus antibody binding to DSG3, primary screen, biochemical, bead-based, flow cytometry, scFv-GFP | 310,000 tested, 0.48% active | binding (percent of control), % at 10 µM | AID 588358, 2011 | Desmoglein-3 (Homo sapiens), P32926 | DSG3-coupled beads, scFv-anti-DSG3-GFP binding; active compounds read low;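 active = binding more than 3 SD below its plate's average and above zero; inconclusive = below that plate limit but binding exactly zero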;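 note: hits lower antibody fragment binding to DSG3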
Granule exo inh: LAMP-1 surface exposure blockers, TALL-104 cells – cell-based, flow cytometry, MLPCN library, primary screen; TALL-104 LAMP-1 surface exposure; cells stimulated with thapsigargin and PMA; inhibition, % at 10 µM; 360,000 tested, 0.66% active;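 active = inhibition above about 55%, limit read from the data; inconclusive = no clear call, values can overlap the other calls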
Myeloid diff 2: induction of myeloid progenitor differentiation, primary screen, cell-based, flow cytometry, MLPCN library. ER-HoxA9 myeloid progenitors, lysozyme-GFP differentiation. calls only at 10 µM. 360,000 tested, 1% active. AID 624256, 2012;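 active = normalized GFP-positive differentiation at or above the plate's own cutoff, the solvent-only control mean plus 3 SD; inconclusive = no clear call, values can overlap the other calls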;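 note: cells exposed to compound for four days before flow analysis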
SENP1 inh: human SENP1 catalytic domain inhibitors, primary screen, biochemical, FRET, uHTS | Sentrin-specific protease 1 (Homo sapiens), Q9P0U3 | recombinant SENP1 catalytic domain, CyPet-SUMO1-YPet FRET cleavage | inhibition, % at 10 µM | 360,000 tested, 0.21% active;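 active = inhibition at least 30% at 10 µM, raw YFP signal under a set limit, fluorescence ratio 0.5 to 1.5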;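 note: 0% = enzyme with DMSO and 100% = no enzyme wells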
Target sequence (Q9P0U3 419-644 limits assumed): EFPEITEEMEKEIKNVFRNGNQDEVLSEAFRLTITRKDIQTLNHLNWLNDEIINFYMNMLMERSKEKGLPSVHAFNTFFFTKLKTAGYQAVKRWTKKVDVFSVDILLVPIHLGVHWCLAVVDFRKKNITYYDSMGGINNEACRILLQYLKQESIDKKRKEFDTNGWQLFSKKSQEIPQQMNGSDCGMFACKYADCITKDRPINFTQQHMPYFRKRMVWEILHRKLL
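Assay system – human recombinant His6-tagged SENP1 catalytic domain enzyme · Input – SENP1 enzyme, 20 pM final · Buffer or medium – Tris pH 8 buffer plus EDTA, NaCl, BME, BSA, NP40, catalase · Schedule – 50 min reaction at room temperature · Technique – FRET read of cyan and yellow fluorescence · Control set – no-enzyme wells low, DMSO-plus-enzyme wells high control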
Numbers without * were called inactive; i = inactive; ? = inconclusive; . = not tested or not shown; + = active, no number.

SMILES	H9c2 protect	HNF4A DNA FP	DSG3 Ab inh	Granule exo inh	Myeloid diff 2	SENP1 inh
O=C(NCc1ccco1)c1cccc2c1C(=O)c1ccc(N3CCC(Cc4ccccc4)CC3)cc1S2(=O)=O	3.5	-24.9	136.3	-0.7	i	-22.6
Nc1ccc2cccc(O)c2c1	-18.1	-28.6	63.5*	49.3	i	-8.8
CCOC(=O)CC(=O)CSc1ccc2nnc(-c3ccc(C)cc3)n2n1	10.7	-1.3	93.7	-1.5	+	-0.8
COc1ccc(-c2nnc(SCC(=O)c3ccc(O)cc3O)o2)cc1	3.8	-0.2	.	11.3	i	-1.0
Cc1ccc(N2C(=O)c3ccccc3NC2(C(=O)O)c2ccccc2)cc1Cl (centres undefined)	6.1	-6.2	107.4	-2.9	i	1.6
O=C(NCCc1ccc(F)cc1)C(=O)Nc1cc2c3c(c1)CC(=O)N3CCC2	53.3*	1.9	119.0	-8.3	i	-0.5
COC(=O)c1c(C(=O)OC)c(-c2cccc(C)c2)n2c1CS(=O)(=O)C2	4.6	0.8	109.4	-0.8	i	-0.5
CC(OC(=O)Cn1[nH]c(=O)c2ccccc2c1=O)C(=O)Nc1ccc(Cl)cn1 (centres undefined)	51.7*	3.1	96.6	-14.8	i	7.0
CCN(CC)c1ccc(/C=N/NC(=O)c2ccoc2C)c(O)c1	27.3	2.0	48.3*	-1.7	.	-56.5
Cc1ccc(NC(=O)CN2C(=O)NC3(CCCCCC3)C2=O)cc1Cl	1.2	-2.0	?	4.8	i	-0.5
CNC(=O)CN(C)S(=O)(=O)c1ccc(F)cc1	-6.5	-1.3	79.3*	2.0	i	1.7
COc1ccc(-c2cc(NC=O)c3ncc(-c4cccc(C(=O)NCCN(C)C)c4)n3c2)c(OC)c1	-3.6	3.2	.	8.0	+	-0.7
COc1cc(-c2cnc3c(NC=O)cc(-c4cccc(C(=O)NCCN(C)C)c4)cn23)cc(OC)c1OC	44.6	0.4	.	1.1	i	-2.6
Cc1cccc2cc3c(N)c(C(=O)N4CCc5ccccc54)sc3nc12	-8.6	24.0	125.1	2.2	+	22.8
CC1CCCN(C(=O)CSc2nnc(-c3cccnc3)n2C2CCCCC2)C1 (centres undefined)	12.1	1.7	61.0*	0.0	i	-1.7
O=[N+]([O-])c1ccc(N/N=C/c2cn(-c3ccccc3)nc2-c2ccccc2)cc1	-24.5	28.0	101.0	-3.0	+	5.2
CC1CCCCC12NC(=O)N(CC(=O)OCC(=O)NC(=O)c1ccccc1)C2=O (centres undefined)	10.1	6.3	.	-3.1	i	1.3
CCCCCCn1nc(C(=O)OCC(=O)c2c(N)n(C)c(=O)n(C)c2=O)c2ccccc2c1=O	37.9	-1.3	118.0	3.5	i	0.4
CSc1nc2ccc(S(=O)(=O)N3CCOCC3)cc2s1	3.0	0.9	97.7	1.8	i	0.7
Nc1ccc2c(c1)Nc1ccccc1CC2	-3.9	0.1	107.8	6.4	+	4.2
COc1ccccc1CCc1nnc(CCC(=O)NC(C)Cc2ccsc2)o1 (centres undefined)	0.9	0.5	8.6*	0.9	i	0.4
Cc1cc(C)n(CC(C)NCc2cn[nH]c2-c2ccc(C)c(C)c2)n1 (centres undefined)	-2.7	6.6	93.2	7.6	+	-1.1
Cc1ccc(/C(C#N)=C\c2ccc(N3CCOCC3)o2)cc1	-11.2	80.5*	113.5	77.8*	i	-25.8
Cc1cc2c(NCCc3ccccc3)ncnc2s1	-14.5	-1.8	248.8	-0.7	+	-4.2
CC(C)CSc1nnc(N)s1	15.6	-2.9	.	-0.3	i	1.1
SMILES	H9c2 protect	HNF4A DNA FP	DSG3 Ab inh	Granule exo inh	Myeloid diff 2	SENP1 inh
COc1cc(/C=C(\C#N)C(=O)Nc2ccccc2F)ccc1OCCN1CCOCC1	66.7*	-1.2	102.7	1.5	i	-11.3
CN(C)c1ccc(C(C(=O)NCC2CCCO2)N(C(=O)c2snc(C(N)=O)c2N)c2ccccc2)cc1 (centres undefined)	45.1	-3.9	109.5	18.0	i	-1.8
CC(C)Cc1ccc(C(C)/C=C2/CCC(CN3CCCCC3)C2=O)cc1 (centres undefined)	-17.5	-1.8	.	48.0	i	-6.4
CCN(CC)c1nc2ccccc2nc1C(C#N)C(=O)NCCCOC (centres undefined)	21.1	6.9	94.7	-10.4	+	-22.1
COc1ccccc1NC(=O)CSc1ccc2nnc(-c3ccc(C)cc3)n2n1	69.2*	2.2	98.1	0.3	i	0.1
NS(=O)(=O)c1ccc(CCNC(=O)c2ccc(C#CC3(O)CCCCC3)cc2)cc1	71.4*	-1.1	101.4	0.1	i	0.6
CCOCCCN1C(=O)C(=O)N(CC(=O)N2c3ccccc3NC(=O)CC2C)C1=O (centres undefined)	5.2	-0.1	.	30.3	i	1.8
O=[N+]([O-])c1ccc(S(=O)(=O)CC2CSc3nc4ccccc4n32)cc1 (centres undefined)	-17.4	-0.4	-10.4*	-1.2	i	1.4
O=C(CN1CCN(c2ccccc2)CC1)N/N=C/c1cccc(F)c1	-3.5	0.9	89.0	-2.4	i	2.7
Cc1cc2ncc(-c3ccc(Cl)cc3)c(N)n2n1	-16.0	0.0	98.7	-0.3	i	0.4
CCN(CC)C(=O)CC(c1ccc(OC)cc1)c1c(OC)cc(OC)c2ccc(=O)oc12 (centres undefined)	31.6	-1.0	105.4	-3.7	i	-7.5
O=C(O)CCC(=O)NNC(=O)c1ccc([N+](=O)[O-])cc1	-7.9	-2.0	100.4	4.7	i	-142.9
COCCn1c(=NC(=O)c2nc3ccccc3s2)sc2cc(S(C)(=O)=O)ccc21	57.8*	1.8	92.3	?	i	-32.4
COC(=O)/C=C1/SC(=NC(=O)c2cccc([N+](=O)[O-])c2)NC1=O	0.4	1.2	.	-4.6	i	0.4
CCCCCCN1C[C@@H](O)[C@H](n2cc(C3CC3)nn2)C[C@@H]1c1ccccc1	-9.8	-0.7	106.5	-3.2	i	-13.1
CC(=O)NCCNc1nc2c(-c3cccc(C)c3)nnn2c2ccccc12	6.1	-0.2	104.2	-4.7	?	-43.1

High-throughput results (PubChem)
